Published values of several laboratories.
Lines come from different studies, so protocols differ. ≈ marks a conversion by molar mass, not a printed value.
LCK: Tyrosine-protein kinase Lck (LCK, Homo sapiens, UniProt P06239)
MAP3K10: Mitogen-activated protein kinase kinase kinase 10 (MAP3K10, Homo sapiens, UniProt Q02779)
PIP4K2C: Phosphatidylinositol 5-phosphate 4-kinase type-2 gamma (PIP4K2C, Homo sapiens, UniProt Q8TBX8)

| Structure (SMILES) | target | observed | action | technique | tested at | measurement | result |
| --- | --- | --- | --- | --- | --- | --- | --- |
| CNC(=O)c1ccccc1Nc1nc(Nc2ccc(CO)cc2)ncc1Cl | LCK | enzyme activity | inhibitor | – | 1 µM | remaining activity | 1.89% |
| COc1ccc2oc(-c3ccc4nc(N)oc4c3)c/c(=N\c3ccccc3NC(=O)CCN)c2c1 | Serine/threonine-protein kinase 38 (STK38, Homo sapiens, UniProt Q15208) | binding | – | – | 1 µM | remaining binding | 104% |
| COc1cc(/C=N/NC(=S)NN=Cc2ccc([N+](=O)[O-])o2)ccc1Oc1ccnc2cc(Cl)ccc12 | Aldo-keto reductase family 1 member B1 (AKR1B1, Homo sapiens, UniProt P15121) | enzyme activity | inhibitor | – | – | IC20 | 1.65 µg/mL (≈ 3.14 µM) |
| CCCCC(=O)Nc1ccc(-c2ccc3ncn(CCC)c(=O)c3c2)cn1 | Dual specificity mitogen-activated protein kinase kinase 4 (MAP2K4, Homo sapiens, UniProt P45985) | binding | – | competition with immobilised ligand | 0.5 µM | remaining binding | 100% |
| C#Cc1cnc(Nc2ccnc(CO)c2)nc1Nc1ccccc1S(C)(=O)=NC#N (stereo not shown) | LCK | enzyme activity | inhibitor | – | 1 µM | remaining activity | 14.6% |
| Cc1cc(O)c(-c2ccc([C@@H](C)CN(C)C)cc2)c2c1[nH]c(=O)c1sccc12 | MAP3K10 | enzyme activity | inhibitor | – | 0.1 µM | inhibition | -11.7% |
| CS(=O)(=NC#N)c1ccccc1Nc1nc(Nc2ccnc(CO)c2)ncc1Cl (stereo not shown) | LCK | enzyme activity | inhibitor | – | 1 µM | remaining activity | 41% |
| N[C@@H](CC(=O)O)C(=O)O | Electrogenic aspartate/glutamate antiporter SLC25A13, mitochondrial (SLC25A13, Homo sapiens, UniProt Q9UJS0) | thermal stability | – | DSF | 1 mM | ΔTm | ~3 °C |
| C1=C/COCc2cc(ccc2OCCN2CCCC2)Nc2nccc(n2)-c2cccc(c2)COC/1 | Proto-oncogene tyrosine-protein kinase receptor Ret (RET, Homo sapiens, UniProt P07949, V804M) | binding | – | – | 0.1 µM | remaining binding | 84% |
| CCCC(=O)Nc1ccc(-c2ccc3ncn(CCC)c(=O)c3c2)cn1 | PIP4K2C | binding | – | competition with immobilised ligand | 0.5 µM | inhibition | 99.5% |
| COc1cccc2c(N3CCC(CCP(=O)(O)O)CC3)ncnc12 | Ectonucleotide pyrophosphatase/phosphodiesterase family member 1 (ENPP1, Homo sapiens, UniProt P22413) | binding | – | SPR | – | residence time | 8.73 min |
| C#Cc1cc(-c2cc(Nc3nc(N[C@@H](C)c4ccc(F)cn4)ncc3Cl)n[nH]2)ccc1C=O | MAP3K10 | enzyme activity | inhibitor | – | 0.2 µM | inhibition | 54.5% |
| CCCCC(=O)Nc1ccc(-c2ccc3ncn(CCF)c(=O)c3c2)cn1 | PIP4K2C | binding | – | competition with immobilised ligand | 0.5 µM | inhibition | 97.5% |
